# Compound activity: PubChem, Johns Hopkins Ion Channel Center
# The list is not random: actives were taken first. Their share in the collection is about 3%.
# TRPC4 agonist – activators of mouse TRPC4 channel, primary screen, Fluo4 calcium, HEK293 TRPC4beta/mu-opioid cells; 0.49% of 310,000 active; Short transient receptor potential channel 4 (Mus musculus), Q9QUQ5; Fluo4 calcium fluorescence; active compounds read high; B-score at 10 µM;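 active = B-score above 5 SD of library B-scores, and initial fluorescence ratio not above library mean plus 5 SD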;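 also: positive B-score marks a calcium rise read as TRPC4 activation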
# Target sequence (Q9QUQ5 whole entry, looked up): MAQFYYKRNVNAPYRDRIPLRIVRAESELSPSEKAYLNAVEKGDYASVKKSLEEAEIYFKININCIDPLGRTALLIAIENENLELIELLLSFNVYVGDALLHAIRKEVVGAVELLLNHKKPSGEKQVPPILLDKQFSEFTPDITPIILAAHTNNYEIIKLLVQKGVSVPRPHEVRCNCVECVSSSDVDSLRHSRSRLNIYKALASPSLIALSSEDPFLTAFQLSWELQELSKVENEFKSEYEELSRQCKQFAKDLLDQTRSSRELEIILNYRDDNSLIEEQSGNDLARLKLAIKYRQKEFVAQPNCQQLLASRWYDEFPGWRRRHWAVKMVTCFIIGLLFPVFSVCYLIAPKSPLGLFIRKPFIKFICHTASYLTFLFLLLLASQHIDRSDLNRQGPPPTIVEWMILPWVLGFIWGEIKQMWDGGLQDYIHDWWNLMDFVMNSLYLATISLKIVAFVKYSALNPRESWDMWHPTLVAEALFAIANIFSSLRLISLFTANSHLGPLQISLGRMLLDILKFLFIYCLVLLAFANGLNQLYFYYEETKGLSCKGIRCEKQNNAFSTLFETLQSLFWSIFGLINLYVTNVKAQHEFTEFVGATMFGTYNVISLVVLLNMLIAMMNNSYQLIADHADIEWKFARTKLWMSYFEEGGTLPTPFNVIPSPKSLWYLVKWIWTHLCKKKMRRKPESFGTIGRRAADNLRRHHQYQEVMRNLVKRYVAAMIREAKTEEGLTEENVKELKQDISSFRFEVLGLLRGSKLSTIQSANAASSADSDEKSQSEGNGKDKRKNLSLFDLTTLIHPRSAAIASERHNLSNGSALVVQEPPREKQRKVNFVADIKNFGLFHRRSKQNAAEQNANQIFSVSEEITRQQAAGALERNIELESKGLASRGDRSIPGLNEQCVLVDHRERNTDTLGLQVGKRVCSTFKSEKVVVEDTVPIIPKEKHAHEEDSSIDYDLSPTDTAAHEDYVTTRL
#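 Material: HEK293 stable line with TRPC4beta plus mu-opioid receptor; technique: Fluo4 calcium-sensitive dye fluorescence, kinetic, 1 Hz baseline; timing: Fluo4 dye loading 45 min at room temperature, 110 s recording; controls: assay buffer as low control, maximal DAMGO as high control; read-out: integrated baseline-normalised fluorescence ratio, converted to per-well B score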
# TRPC6 activator – mouse TRPC6 channel activators, primary screen, cell-based, HEK293, membrane potential dye; 0.13% of 310,000 active; HEK293-TRPC6 membrane potential dye fluorescence; active compounds read high; AID 2550, 2010; B-score at 10 µM; Short transient receptor potential channel 6 (Mus musculus), Q61143;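 active = B-score of the integrated fluorescence ratio above library mean plus 3 SD, and starting fluorescence ratio within library mean plus 5 SD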;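 also: higher score means more depolarization so channel activation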
# TRPC4 inh – inhibitors of mouse TRPC4 channel, primary screen, Fluo4 calcium, HEK293 TRPC4beta/mu-opioid cells | B-score at 10 µM | 0.39% of 300,000 active | DAMGO-evoked Fluo4 calcium flux; active compounds read low;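 active = B-score over 3 SD under the library average, no early fluorescence shift, positive overall ratio signal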
#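 Assay system: HEK293 cells with stable TRPC4beta plus mu-opioid receptor expression; Probe or stimulus: DAMGO in two steps, submaximal then maximal; Dosing: single-point compound dosing; Measured by: Fluo4 calcium-dye fluorescence, kinetic read; Read-out basis: B score from integrated Fluo4 fluorescence ratio.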
# Kir21 inh – inhibitors of mouse Kir2.1 inward-rectifier potassium channel | B-score at 10 µM | 0.85% of 310,000 active | HEK293-Kir2.1, FluxOR thallium flux fluorescence; active compounds read low | Inward rectifier potassium channel 2 (Mus musculus), P35561;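 active = fluorescence ratio B-score at or below minus 3 SD of library scores, with starting-brightness B-score within 2 SD, cut at about -4.2 in these data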;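 also: channel flux triggered by added potassium and thallium sulfate stimulus; B-score of peak minus minimum fluorescence over baseline after thallium stimulus; more negative B-score means stronger Kir2.1 block with less thallium influx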
# TRPC4 PAM – positive allosteric modulators of TRPC4, primary screen, cell-based, mouse TRPC4beta, HEK293 mu-opioid, Fluo-4 calcium | Short transient receptor potential channel 4 (Mus musculus), Q9QUQ5 | DAMGO EC20, Fluo-4 Ca2+ flux; active compounds read high | B-score at 10 µM | 0.42% of 310,000 active;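 active = B-score of calcium response area above 5 SD of library B-scores, with initial fluorescence ratio within 5 SD of library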;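 also: B-score of integrated fluorescence ratio over time as area under calcium response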
# TRPC6 inhibitor – mouse TRPC6 channel inhibitors, primary screen, cell-based, HEK293, membrane potential dye | ACh-evoked depolarization; active compounds read low | AID 2553, 2010 | Short transient receptor potential channel 6 (Mus musculus), Q61143 | 1.1% of 310,000 active | B-score at 10 µM;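 active = B-score under library mean minus 3 SD, initial fluorescence not abnormally high, positive integrated signal ratio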;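 also: B-score derived from integrated fluorescence ratio over the kinetic read; more negative B-score means stronger inhibition of depolarization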
# HEK293 TRPC6 ctr – parental HEK293 membrane potential modulation, confirmation, counter-screen for TRPC6 modulator project, cell-based. membrane potential signal change, % at 10 µM. shares compounds with TRPC6 inhibitor. AID 488924, 2010. 51% of 2,400 active. membrane potential dye fluorescence;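 active = membrane potential signal moves up or down beyond 5 SD from buffer-only wells, on both duplicate plates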
# HEK293 MPD ctr 2 – second check of TRPC6 modulator effects in parental HEK293 cells | shares compounds with TRPC6 inhibitor | membrane potential dye fluorescence; after compound, maximal acetylcholine stimulation | inhibition, % at 10 µM | 14% of 2,400 active | AID 488926;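 active = membrane potential signal drops by more than 5 SD from the mean control signal, in both duplicate plates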;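 also: plate controls were acetylcholine ECmax control wells for no effect and buffer only wells for full effect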
# TRPC4 ctr mod – TRPC4 modulation by TRPC6 hit compounds, confirmation, selectivity assay for TRPC6 modulator project, cell-based, HEK293 TRPC4/mu-opioid, membrane potential dye, mouse | percent change from control (negative = decrease, positive = increase), % at 10 µM | membrane potential fluorescence | shares compounds with TRPC6 inhibitor | 69% of 2,400 active;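 active = membrane potential signal moved up or down beyond 5 SD of buffer control wells, in both duplicate plates, actives on both sides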;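 also: plate controls were assay buffer wells for no effect and DAMGO maximal-effect wells for full effect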
# TRPC4/MOR inh 2 – second selectivity test of TRPC6 modulators against mouse TRPC4. AID 488928. shares compounds with TRPC6 inhibitor. HEK293 TRPC4/mu-opioid, membrane potential dye fluorescence; stimulated with maximal-effect DAMGO. 55% of 2,400 active. inhibition, % at 10 µM;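 active = drop in membrane potential signal beyond 5 SD of the control wells in both duplicate plates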;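 also: TRPC4 counter screen for TRPC6 hits run under conditions tuned for TRPC6 not TRPC4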
# TRPC6 block conf – mouse TRPC6 channel inhibitors, confirmation, HEK293 cells, membrane potential dye, duplicate; shares compounds with TRPC6 inhibitor; ACh-evoked depolarization; inhibition, % at 10 µM; 43% of 3,300 active; AID 488960, 2010;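 active = fluorescence ratio falls more than 5 SD below the full-stimulation control mean, in both duplicate runs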;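 also: integrated fluorescence ratio of peak minus minimum over baseline after agonist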
# TRPC6 act conf – mouse TRPC6 channel activators, confirmation, HEK293 cells, membrane potential dye, duplicate | AID 488961, 2010 | 11% of 2,800 active | shares compounds with TRPC6 inhibitor | activation, % at 10 µM | HEK293-TRPC6 membrane potential dye fluorescence, FDSS;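 active = ratio signal rise beyond 5 SD above unstimulated control wells' mean, seen in both duplicate runs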;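 also: plate controls were buffer EC0 wells for no effect and acetylcholine ECmax response for full effect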
# * = called active by the depositor; i = inactive; · = not tested or not shown; + = active, no number.
SMILES,TRPC4 agonist,TRPC6 activator,TRPC4 inh,Kir21 inh,TRPC4 PAM,TRPC6 inhibitor,HEK293 TRPC6 ctr,HEK293 MPD ctr 2,TRPC4 ctr mod,TRPC4/MOR inh 2,TRPC6 block conf,TRPC6 act conf
COc1ccc(C(CC(=O)Nc2cc(C)ccn2)N2Cc3ccccc3C2=O)cc1 (stereo not drawn),i,i,i,-0.71,i,i,·,·,·,·,·,·
CCOc1ccc(NC(=O)CN2CCC(n3cnc4cc(F)ccc43)CC2)cc1,i,i,i,1.36,i,i,·,·,·,·,·,·
COc1ccc(Cc2c(C)nc(N)nc2Cl)cc1,i,i,i,0.64,i,i,·,·,·,·,·,·
Cc1ccc2nc(C)cc(NCCO)c2c1,i,i,i,1.76,i,-8.41*,-281.5%*,81.0%*,-48.0%*,53.5%*,57.5%*,i
COc1ccc(Cn2c(=N)c(C(=O)NCC3CCCO3)cc3c(=O)n4ccccc4nc32)cc1 (stereo not drawn),i,i,i,0.95,i,-6.45*,i,i,-10.0%*,36.5%*,43.5%*,i
CN(C)CCNc1ccc(-c2nn(C)c(=O)c3ccccc23)cc1[N+](=O)[O-],i,i,i,0.18,i,-5.19*,-133.5%*,i,-32.0%*,77.5%*,72.0%*,i
CCOc1cc(N(CC)CC)ccc1/C=C(/C#N)c1nc2ccccc2[nH]1,126*,16.5*,i,-4.75,i,i,295.0%*,i,45.5%*,i,i,48.5%*
Cc1ccc(OCCCCNC2CCCC(C)C2C)c(C)c1 (stereo not drawn),i,13*,i,-7.41*,i,-5.69*,348.5%*,i,102.0%*,51.0%*,i,119.0%*
O=[N+]([O-])c1cccc(/C=N/NC2=NCCCCC2)c1,i,i,i,0.12,i,-5.08*,-80.5%*,i,-15.0%*,39.0%*,i,i
CCN1CCc2nc(N)sc2C1,i,i,i,-0.02,i,i,·,·,·,·,·,·
Nc1ccc(O)c2c1C(=O)c1ccccc1C2=O,i,i,i,-0.54,i,-8.18*,-85.0%*,i,-39.5%*,66.5%*,41.5%*,i
COc1ccc(N(CC(=O)NCCc2cccc(C)c2)S(=O)(=O)c2c(C)noc2C)cc1,i,i,i,0.48,i,i,·,·,·,·,·,·
O=C(O)Cc1coc2ccc3ccccc3c12,i,i,i,-0.32,i,i,·,·,·,·,·,·
Cc1nc2nc(SCC(=O)NCCCN3CCCC(C)C3)nn2c(C)c1Cc1ccccc1Cl (stereo not drawn),i,i,i,-0.5,i,-6.74*,i,i,i,i,49.0%*,·
Cn1ccnc1C1CCCCN1Cc1nc(Cc2ccccc2F)no1 (stereo not drawn),i,i,i,0.11,i,-5.55*,i,i,i,i,67.0%*,i
Cc1cc2oc(=O)cc(CN3CCCCC3C)c2cc1C(C)C (stereo not drawn),i,i,i,-0.02,i,i,·,·,·,·,·,·
Brc1ccc(-c2nc3ncccn3c2NC2CCCCC2)o1,i,i,i,0.76,i,-5.03*,116.5%*,i,22.0%*,36.0%*,i,i
CCC(C(=O)Nc1ccc(S(=O)(=O)Nc2ncccn2)cc1)c1ccccc1 (stereo not drawn),i,i,i,-0.45,i,i,·,·,·,·,·,·
COC(=O)c1c(NC(=O)CN2CCN(Cc3ccc4c(c3)OCO4)CC2)sc(C)c1C,i,i,i,-0.62,i,i,·,·,·,·,·,·
CCOC(=O)c1cc2c(=O)n3ccccc3nc2n(C(C)C)c1=NC(=O)c1ccncc1,i,i,i,-0.94,i,i,·,·,·,·,·,·
COc1cc2[nH]c(=O)n3nc(-c4ccccc4)nc3c2cc1OC,i,i,i,-0.84,i,i,·,·,·,·,·,·
CNC(=O)N(O)C1N(/N=C/c2ccc(C)cc2)C(=S)SC1(C)C (stereo not drawn),i,i,i,-0.62,i,i,·,·,·,·,·,·
COc1ccc(C(=O)N/N=C/c2sc3ccccc3c2O)cc1,i,12.1*,i,-4.8,i,i,+,+,112.5%*,39.5%*,·,197.5%*
COc1ccc(S(=O)(=O)Nc2cc(C)on2)cc1,i,i,i,-1.36,i,i,·,·,·,·,·,·
COc1ccc(CCNC(=O)c2ccc([N+](=O)[O-])cc2)cc1,i,i,i,0.77,i,i,·,·,·,·,·,·
COC(=O)c1ccccc1NC(=O)CN1CCC(C)CC1,i,i,i,-1.86,i,-5.08*,i,i,19.5%*,i,39.0%*,·
